# Source: PubChem BioAssay (several laboratories)
# Most compounds without a hit are left out; they make up all but 4.9% or so of the library.
# CHT inh – human CHT choline transport inhibition | CHT-expressing cells, membrane potential dye, choline response; hits give low values | B-score at 10 µM | 310,000 tested, 0.86% active | AID 488975;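 active = B-score over 3 SD under the library average, and starting fluorescence ratio not unusually high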;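 also: choline stimulus applied at its EC90 after an EC20 pre-addition; B-score computed on integrated fluorescence ratio after choline addition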
# Target sequence (Q9GZV3 whole entry, looked up): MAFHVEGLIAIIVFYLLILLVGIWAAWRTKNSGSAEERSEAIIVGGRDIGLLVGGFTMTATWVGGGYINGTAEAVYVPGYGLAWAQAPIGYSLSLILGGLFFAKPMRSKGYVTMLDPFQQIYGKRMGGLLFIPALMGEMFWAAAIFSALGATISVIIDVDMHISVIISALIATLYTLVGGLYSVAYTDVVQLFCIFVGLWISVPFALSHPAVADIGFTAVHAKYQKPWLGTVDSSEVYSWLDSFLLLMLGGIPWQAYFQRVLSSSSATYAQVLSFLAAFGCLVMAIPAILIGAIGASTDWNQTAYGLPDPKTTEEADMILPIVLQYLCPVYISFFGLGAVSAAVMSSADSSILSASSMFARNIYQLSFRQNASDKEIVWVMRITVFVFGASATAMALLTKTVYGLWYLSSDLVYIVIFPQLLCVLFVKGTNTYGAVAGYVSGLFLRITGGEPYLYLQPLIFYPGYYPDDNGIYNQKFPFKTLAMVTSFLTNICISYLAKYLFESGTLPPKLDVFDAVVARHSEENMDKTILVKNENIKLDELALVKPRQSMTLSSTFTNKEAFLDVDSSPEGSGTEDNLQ
# Lipid droplet – hepatic lipid droplet formation modulation | AML12 mouse hepatocytes, oleate lipid droplets, BODIPY imaging | inhibition, % at 6.5 µM | 240,000 tested, 0.4% active | AID 1656;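 active = lipid droplet intensity inhibited by at least 50%, with more than 500 cells counted; inconclusive = wells with under 300 cells, treated as cytotoxic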
#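 Assay system: AML12 hepatocytes (mouse); Probe or stimulus: oleic acid at 100 µM to induce lipid droplet formation; Dosing: compound at 6.5 µM only; Schedule: compound with oleate, overnight; Detection: fluorescence imaging, 20x objective, two fields per well; Measure: % inhibition of lipid droplet signal.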
# HSF1 inh – HSF1 inhibition; NIH3T3-HGL HSE-luciferase, MG132-induced, luminescence 8 h; hits give low values; activity change, negative = inhibition, % at 7.5 µM (by protocol); 300,000 tested, 0.77% active; AID 2098;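 active = more than half of replicate wells show activity change below -50%, luminescence cut by over half; inconclusive = some wells, but at most half, below -50%; inactive = no replicate well below -50%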;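 also: luciferase reports HSF-1 transcriptional activity via heat shock element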
# PHOSPHO1 block – PHOSPHO1 (human) inhibition. Q8TCT1. recombinant PHOSPHO1, absorbance phosphatase assay. inhibition, % at 13.3 µM. 290,000 tested, 1.1% active. AID 1565; in the data active = inhibition above about 60%
# HSF1 activator – increases HSF-1 driven luciferase reporter signal | NIH3T3-HGL HSF-1 luciferase reporter, MG132, 8 h; 100% = twice DMSO control signal | 300,000 tested, 1.7% active | AID 504408 | activation, % at 9 µM;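 active = mean replicate activation of at least 50% with a set share of replicates each reaching 50%; inconclusive = only one of those two conditions met; inactive = mean below 50% and too few replicates reaching it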
# CHT allo act – human CHT allosteric activation. B-score at 10 µM. CHT-expressing cells, membrane potential dye, choline EC20; hits give high values; LV-AA mutant CHT in HEK293 cells. Q9GZV3. 310,000 tested, 0.49% active;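 active = initial fluorescence not abnormally high and integrated response B-score, plate-corrected, over 3 SD above library mean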
# Hits are given with their value; . = inactive; ? = inconclusive; / = no result shown.
SMILES,CHT inh,Lipid droplet,HSF1 inh,PHOSPHO1 block,HSF1 activator,CHT allo act
COc1ccc(NC(=O)N2CCCCCC2)cc1,.,/,.,.,.,.
CCCCCCCNC(=O)CN1C(=O)CSc2ccc(S(=O)(=O)N3CCOCC3)cc21,.,.,.,.,.,.
CCC(C)c1ccc(O)c(NC(=S)NC(=O)c2cccnc2)c1 (configuration not stated),.,.,.,.,72,.
O=C(COC(=O)CCc1nc2ccccc2c(=O)[nH]1)Nc1ccc(Cl)cn1,.,.,.,74.5,.,.
Cc1cccc(/N=C/c2nc(-c3ccccc3Br)oc2O)n1,.,.,.,.,90.6,.
NC(=O)c1ccsc1NC(=O)CCc1ccccc1,.,.,.,.,.,.
O=[N+]([O-])/C=C\c1ccc(N2CCOCC2)cc1,.,/,.,/,.,.
CCOC(=O)c1c(C)[nH]c(C)c1C(=O)CSc1nc2ccccc2n1CCC#N,.,.,.,.,.,.
Cn1c(-c2sc3cc(C(F)(F)F)cnc3c2-c2ccccn2)n[nH]c1=S,.,.,.,.,.,.
Nn1cnnc1N/N=C/c1ccc(F)cc1,.,.,.,.,55,.
COC(=O)c1sc(N(C)C)c(C#N)c1-c1ccccc1,.,.,.,.,.,.
CCN(CC)C(=O)Cn1nc(-c2ccncc2)nc1SCC(=O)Nc1ccc(OC)cc1,.,.,.,.,58.1,.
Cc1ccc(SCCCn2cncn2)cc1,.,.,-71,.,.,.
COc1cc(Cl)ccc1OCc1cc(C(=O)N(C)Cc2cn(C)nc2C)no1,.,.,.,.,.,.
COn1c(-c2ccccc2)nc2ccc(Cl)cc21,.,/,.,.,66.2,.
COCCCN1C(=O)C(=O)/C(=C(/O)c2ccc(S(=O)(=O)N3CCOCC3)cc2)C1c1ccc(OC)cc1 (configuration not stated),.,.,.,.,.,.
O=C(CCl)N=c1sccn1Cc1ccccc1Cl,.,?,/,.,/,.
N#Cc1ccc(-c2nc3ccccc3nc2-c2ccccc2)cc1C#N,.,.,.,.,.,.
CCn1c(SCC(=O)Nc2ccccc2OC)nc2ccccc2c1=O,.,.,/,.,/,.
COCCn1c(N)c(N(Cc2ccccc2)C(=O)c2ccc(C#N)cc2)c(=O)[nH]c1=O,.,.,.,.,55,.
Cc1ccc(Sc2c(C)[nH]n(C(C)(C)C)c2=O)cc1,.,/,.,.,.,.
Nc1c(C(=O)c2ccc(Cl)cc2)sc2nsc(SCCN3CCOCC3)c12,.,.,.,63,.,.
c1ccc(Cc2cc(-c3ccccc3)on2)cc1,.,.,.,.,71,.
O=C(CN1C(=O)NC2(CCCC2)C1=O)N1CCN(c2cccc(C(F)(F)F)c2)CC1,.,/,.,/,.,.
Cc1cc(SC#N)cc(C)c1NC(=O)CCl,.,.,.,.,136,.
SMILES,CHT inh,Lipid droplet,HSF1 inh,PHOSPHO1 block,HSF1 activator,CHT allo act
CCOC(=O)[C@H](CCc1ccccc1)N[C@@H](C)C(=O)N1C(C(=O)O)C[C@@H]2CCC[C@@H]21 (some centres not stated),.,/,/,/,/,.
COCCCNc1nc(=S)[nH]c2cc(OC)c(OC)cc12,.,/,.,81.6,.,.
CCOC(=O)C1=C(C)N=c2s/c(=C3\C(=O)Nc4ccccc43)c(=O)n2C1c1ccc2c(c1)OCO2 (configuration not stated),.,58.6,.,.,.,.
Cc1ccc(-c2ncns2)cc1,.,.,.,.,.,.
COc1cc(/C=C/C(=O)c2ccc(C)c([N+](=O)[O-])c2)cc(OC)c1O,.,.,.,.,128,.
CCOc1cccc(C(=O)Nc2ccc(N(CC)CC)cc2)c1,.,/,.,69.9,.,.
CC(=O)Oc1ccc(-c2cccc(C(=O)N(C)c3ccc(O)cc3)c2)cc1,.,.,.,.,.,.
O=C(COC(=O)c1ccccc1C(=O)c1ccccc1)NCCc1ccccc1,.,.,.,.,55.4,.
CCn1c(SCC(=O)N2CCN(c3ccccc3)CC2)nnc1-c1ccoc1C,.,/,.,.,.,.
CCOc1cc(CNCc2cccnc2)ccc1OCC(=O)NC(C)(C)C,.,.,.,73,.,.
CCOC(=O)c1cn[nH]c1NC(=S)Nc1ccc(Cl)cc1,.,.,.,.,.,.
CCC(Sc1nc(C)cc(C)n1)C(=O)Nc1ccc(Cl)cn1 (configuration not stated),.,.,.,.,.,.
CCn1c(SCC(=O)N/N=C/C=C/c2ccco2)nc2ccccc21,.,.,.,.,78.5,.
N#C/C(=C\c1cccs1)C(=O)c1ccccc1,.,.,.,.,.,.
